The source of these data is ChEMBL document CHEMBL1146047, “Novel pyrazolopyrimidopyridazinones with potent and selective phosphodiesterase 5 (PDE5) inhibitory activity as potential agents for treatment of erectile dysfunction” (J Med Chem, 2006).

pIC50: −log10 of the molar value.

Experiment [1] deals with T1, cGMP-specific 3',5'-cyclic phosphodiesterase (Homo sapiens, UniProt O76074). In words: Inhibition of PDE5.
Experiment [2] relates to Phosphodiesterase 6 (Bos taurus). Nature of the experiment: Inhibition of PDE6 at 2 uM.
The target in experiment [3] is Phosphodiesterase 6 (Bos taurus). In words: Inhibition of PDE6.
Experiment [4] deals with Phosphodiesterase 6 (Bos taurus). Nature of the experiment: Inhibition of PDE6 at 0.2 uM.
In experiment [5] the target is T1, cGMP-specific 3',5'-cyclic phosphodiesterase. Nature of the experiment: Inhibition of PDE5 at 0.2 uM. Summed up: (§1)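 PDE5 enzyme preparation was stored frozen at -80 °C with 1 g/L bovine serum albumin until use. […] Activity is reported as percent inhibition at the single test concentration indicated.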
For experiment [6] the target is unchanged. In words: Inhibition of PDE5 at 2 uM. A digest of the protocol: as §1
The species entered for experiment [7] is Homo sapiens. In words: Selectivity for PDE5 over PDE6.

For orientation: pIC50 means the IC50 on a negative log10 scale, so that one unit is a factor of ten. High values mean a small IC50, low ones a large IC50. For orientation: inhibition means the drop in the measured response relative to a control, in per cent. The compound `COC(=O)CCc1nc2c(=O)n(Cc3ccccc3)nc(C)c2c2cc(-c3ccccc3)nn12` gave a pIC50 in experiment [1] of 7.10. In experiment [2], this compound displayed an inhibition of 16.9%.

By IC50 is commonly meant the point on the concentration scale where inhibition reaches its midpoint. In experiment [1], `Cc1nn(Cc2ccccc2)c(=O)c2nc(C)n3nc(-c4ccc(Cl)cc4)cc3c12` gave a pIC50 of 6.43. The same compound came in with an IC50 in experiment [3] of 4.7 µM.

Compound `Cc1nn(Cc2ccccc2)c(=O)c2ncn3nc(-c4ccccc4)cc3c12` gave a pIC50 in experiment [1] of 6.74. In experiment [3], this compound yielded an IC50 of 0.86 µM.

As to `Cc1nc2c(=O)n(Cc3ccccc3)nc(CN3CCN(C)CC3)c2c2cc(-c3ccccc3)nn12`, the inhibition in experiment [4] is 30%; in experiment [5], 23%.

Take `Cc1nn(C(C)C)c(=O)c2nc(C)n3nc(-c4ccccc4)cc3c12`: the inhibition in experiment [6] was 44.7%; in experiment [2], 1.2%.

As for `Cc1nc2c(=O)n(Cc3ccccc3)nc(C3CCCC3)c2c2cc(-c3ccccc3)nn12`, the inhibition in experiment [6] was 14.3%; in experiment [2], 12.3%.

The compound `Cc1nnc(NCc2ccccc2)c2nc(C)n3nc(-c4ccccc4)cc3c12` registered an inhibition in experiment [6] of 52.4%.

As for `Cc1nn(Cc2ccccc2)c(=O)c2nc(C)n3nc(-c4ccc(F)cc4)cc3c12`, the inhibition in experiment [6] turned out to be 38.8%; in experiment [2], 4.5%.

For `COC(=O)CCCCc1nc2c(=O)n(Cc3ccccc3)nc(C)c2c2cc(-c3ccccc3)nn12`, the negative logarithm of the IC50 (pIC50) in experiment [1] is 7.02. Further, in experiment [2], the inhibition worked out at 1.1%.

Regarding `Cc1nn(Cc2ccc3c(c2)OCO3)c(=O)c2nc(C)n3nc(-c4ccccc4)cc3c12`, in experiment [1], the pIC50 was 6.41. The compound further showed an inhibition in experiment [2] of 7%.

In turn, `Cc1nnc(NCc2ccc3c(c2)OCO3)c2nc(C)n3nc(-c4ccccc4)cc3c12` came in with an inhibition in experiment [6] of 56.8%.

Consider `COc1cccc(Cn2nc(C)c3c(nc(C)n4nc(-c5ccccc5)cc34)c2=O)c1`, for which the pIC50 in experiment [1] is 7.00. Also, in experiment [7], the Selectivity ratio was greater than 20. The same compound gave an inhibition in experiment [2] of 3.8%.

As to `CCn1nc(C)c2c(nc(C)n3nc(-c4ccccc4)cc23)c1=O`, the inhibition in experiment [4] turned out to be 53.4%; in experiment [6] it was 49.3%.

In experiment [1], `Cc1nn(Cc2ccccc2)c(=O)c2nc(C)n3nc(-c4cccnc4)cc3c12` showed a pIC50 of 6.33. The half-maximal inhibitory concentration (IC50) in experiment [3] turned out to be 0.28 µM.

In experiment [1], `CCc1nn(Cc2ccccc2)c(=O)c2nc(C)n3nc(-c4ccccc4)cc3c12` gave a pIC50 of 6.66. The inhibition in experiment [2] is 21.8%.

For the compound `Cc1nn(Cc2ccncc2)c(=O)c2nc(C)n3nc(-c4ccccc4)cc3c12`, the pIC50 in experiment [1] is 6.62. Further, in experiment [2], the inhibition was 39.4%.

For the compound `CCCCn1nc(C)c2c(nc(C)n3nc(-c4ccccc4)cc23)c1=O`, the inhibition stood at 54.6% in experiment [6] and 32.5% in experiment [2].

On to `Cc1nn(Cc2ccccc2)c(=O)c2nc(C)n3nc(-c4ccccc4)cc3c12`, for which, in experiment [2], the inhibition came out at 25%.

In experiment [1], `CCCc1nc2c(=O)n(Cc3ccccc3)nc(C)c2c2cc(-c3ccccc3)nn12` showed a pIC50 of 7.40. Besides, the IC50 in experiment [3] is 0.61 µM. For the same compound, in experiment [7], the Selectivity ratio worked out at 15.

On to `CCCn1nc(C)c2c(nc(C)n3nc(-c4ccccc4)cc23)c1=O`, for which the results for the inhibition in experiment [6] and in experiment [2] were 44.9% and 6.9%, respectively.

For the compound `Cc1nn(CCC2CCNCC2)c(=O)c2nc(C)n3nc(-c4ccccc4)cc3c12`, the inhibition in experiment [6] turned out to be 67.7%; in experiment [2] it was 26.6%.

In experiment [1], `CCOCc1nn(Cc2ccccc2)c(=O)c2nc(C)n3nc(-c4ccccc4)cc3c12` showed a pIC50 of 7.15. This compound displayed an IC50 in experiment [3] of 0.33 µM.

As to `Cc1nn(Cc2ccccc2)c(=O)c2nc(C)n3nc(-c4ccoc4)cc3c12`, the pIC50 in experiment [1] was 7.30. For the same compound, the IC50 in experiment [3] was determined as 0.33 µM.

As to `Cc1nn(Cc2ccccc2)c(=O)c2nc(C)n3nc(-c4ccc(S(C)(=O)=O)cc4)cc3c12`, the inhibition in experiment [6] came to 3.8%; in experiment [2], 2.8%.

`CC(=O)CCc1nc2c(=O)n(Cc3ccccc3)nc(C)c2c2cc(-c3ccccc3)nn12` showed a pIC50 in experiment [1] of 8.08. Moreover, the Selectivity ratio in experiment [7] is greater than 240. In addition, the inhibition in experiment [2] came out at 22.8%.

As to `C#CCn1nc(C)c2c(nc(C)n3nc(-c4ccccc4)cc23)c1=O`, the inhibition was determined as 0.3% in experiment [4] and 19.7% in experiment [5].

`Cc1nn(Cc2ccccc2)c(=O)c2nc(C)n3nc(-c4ccsc4)cc3c12` had a pIC50 in experiment [1] of 6.85. Further, the IC50 in experiment [3] is 2.2 µM. Also, the Selectivity ratio in experiment [7] stood at 16.

Regarding `Cc1nn(CC(=O)O)c(=O)c2nc(C)n3nc(-c4ccccc4)cc3c12`, the inhibition in experiment [4] is 11.2%; in experiment [5], 7.6%.

The compound `Cc1nc2c(=O)n(Cc3ccccc3)nc(C(C)C)c2c2cc(-c3ccccc3)nn12` gave a pIC50 in experiment [1] of 7.00. In experiment [2], the inhibition was determined as 59.8%.
